Screening data deposited in PubChem BioAssay by several laboratories.
S1P3 antagonist: blocks the human S1P3 receptor. CHO S1P3 NFAT-BLA reporter, FRET fluorescence, antagonist mode. inhibition, % at 4.98 µM. actives 0.27% (n = 170,000). AID 485;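 active means inhibition above the plate cutoff, the mean inhibition of test wells on that plate plus 3 SD, cut at about 28% in these data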;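 further: cells challenged with S1P at its EC80 of 0.8 µM; blue over green emission ratio from cleaved BLA substrate after 4 h stimulation; 0% = S1P-stimulated wells and 100% = unstimulated DMSO-only wells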
Target sequence (Q99500 whole entry, looked up): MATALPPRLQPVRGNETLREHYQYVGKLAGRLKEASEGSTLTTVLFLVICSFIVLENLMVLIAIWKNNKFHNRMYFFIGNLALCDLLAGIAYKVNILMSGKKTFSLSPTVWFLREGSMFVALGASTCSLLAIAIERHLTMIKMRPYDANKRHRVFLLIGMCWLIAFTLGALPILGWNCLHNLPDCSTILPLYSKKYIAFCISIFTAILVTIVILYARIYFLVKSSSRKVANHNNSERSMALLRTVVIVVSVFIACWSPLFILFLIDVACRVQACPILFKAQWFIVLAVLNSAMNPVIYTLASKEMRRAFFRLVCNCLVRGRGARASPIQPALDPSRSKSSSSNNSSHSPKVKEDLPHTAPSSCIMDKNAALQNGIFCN
S1P4 agonist: human S1P4 receptor agonism. S1P4-expressing cell line, agonist reporter assay. activation, % at 4.98 µM. actives 0.35% (n = 220,000). AID 1509. O95977; in the data active means activation above about 11%;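 further: 0% = DMSO vehicle and 100% = reference agonist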
S1P4 antag: blocks the human S1P4 receptor; O95977; S1P4-expressing cells, antagonist mode, reporter read-out; inhibition, % at 4.98 µM; actives 0.26% (n = 220,000); AID 1510; in the data active means inhibition above about 29%;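 further: 0% = wells stimulated with agonist and 100% = vehicle wells without agonist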
MDM2 E3 inh: blocks human Mdm2 ubiquitin ligase activity; signal enhancement, % at 5 µM; Q00987; cell-based MDM2 ubiquitination luciferase reporter, 2 h; 0 = plate control, 100 = twice control, blank-subtracted; actives 0.11% (n = 210,000); AID 1230;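 active means signal enhancement of 30% or more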;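 further: luminescence tracks abundance of the self-degrading MDM2-luciferase fusion protein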
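Timing – 2 h compound exposure at 37 °C · Assay system – mammalian cells stably expressing self-ubiquitinating, self-degrading MDM2 E3–luciferase fusion · Amount – 2000 cells seeded into each well · Measure – % luminescence enhancement versus blank-corrected plate control mean · Measured by – SteadyLite luminescence, 15 min reagent step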
L major viab: reduces viability of Leishmania major promastigotes; actives 9% (n = 200,000); resazurin fluorescence viability; inhibition, % at 10 µM; AID 1063; in the data active means inhibition above about 50%;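 further: promastigotes grown with compound for 44 hours at 28 °C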
* = called active by the depositor; . = no result given. Many of the other results were omitted from the sample, so hits are more common in it than they were.

SMILES	S1P3 antagonist	S1P4 agonist	S1P4 antag	MDM2 E3 inh	L major viab
CCOC(=O)C1CCN(C(c2cccnc2)c2c(NC(=O)c3ccco3)sc(C)c2C)CC1 (configuration not stated)	15.7	-3.0	-8.3	-13.4	93.4*
CC(C)C(=O)N1CCN(c2ccc([N+](=O)[O-])cc2Cl)CC1	7.3	-2.5	-2.8	-5.1	50.0*
CCOC(=O)c1ccc(N2N=C(C)/C(=C/C=C/c3ccco3)C2=O)cc1	.	0.6	-4.4	-22.9	30.2
COc1ccccc1/C=N/NC(=O)CCn1cnc2ccccc21	-5.5	3.8	-17.6	-11.9	0.9
Cc1ccc(N(CC(O)Cn2nc(C)cc2C)S(=O)(=O)c2ccc3ccccc3c2)cc1 (configuration not stated)	-2.9	0.5	-5.3	4.7	75.8*
C/C(=N\NC(N)=S)C12CC3CC(CC(C3)C1)C2	.	-0.3	25.2	-13.2	100.5*
CC(C)C(=O)Nc1ccccc1C(=O)N/N=C/c1ccc([N+](=O)[O-])cc1	.	0.5	-8.2	-10.6	52.1*
O=C(CCCc1ccccc1)N1CCN(c2ccc([N+](=O)[O-])cc2)CC1	.	-1.4	-9.9	-1.1	58.4*
COc1cc2nc(NCCCN3CCN(C)CC3)n3nc(-c4ccccc4)nc3c2cc1OC	.	-1.2	-3.9	-33.9	100.5*
O=C(C1CCCO1)N1CCN(S(=O)(=O)c2ccccc2)CC1 (configuration not stated)	-8.7	1.2	-17.1	-9.2	4.2
CCCN1CCC(NC(=S)Nc2cccc(Cl)c2Cl)CC1	-4.8	1.3	-8.8	-0.6	81.5*
C=CCc1ccc(OCCOCCN(C)C)c(OC)c1	.	-0.1	14.7	0.5	37.6
CN(C)CCNS(=O)(=O)c1ccc(N2CCN(c3ccc(F)cc3)CC2)c([N+](=O)[O-])c1	2.2	-1.3	-7.0	-8.8	97.5*
CSCC(=O)NS(=O)(=O)c1ccc(C)cc1	1.5	0.1	15.5	.	-6.7
Cc1cccc(C)c1N(CC(=O)N/N=C/c1cc(Br)c(C)o1)S(C)(=O)=O	-1.7	0.3	-19.9	-14.6	70.5*
Clc1cccc(Nc2nc(-c3ccncc3)nc3ccccc23)c1	4.6	-0.8	21.7	-11.6	.
O=C(CC1S/C(=N/N=C/c2cccs2)NC1=O)Nc1ccc(Cl)cc1 (configuration not stated)	-7.8	0.4	-21.3	-11.0	99.4*
CCOC(=O)C(=O)Nc1ccccc1C(=O)NCc1ccccc1	-4.7	0.2	2.9	-9.4	19.1
Cc1ccc(NC(=S)NCC(C)CSc2ccc(Cl)cc2)cc1 (configuration not stated)	1.4	-0.7	13.0	.	59.0*
CCN(CC)S(=O)(=O)c1ccc2c(c1)nc(SCC(=O)NC1CC1)n2-c1ccccc1OC	20.1	-0.4	-10.5	-20.8	79.7*
O=C(N/N=C/c1ccc([N+](=O)[O-])o1)C(O)c1ccccc1 (configuration not stated)	-1.5	-1.1	14.0	-10.9	.
Cc1ccc(NS(=O)(=O)c2ccc(-c3csc(C)n3)s2)c(C)c1	5.5	1.0	2.6	-9.9	.
CCOC(=O)n1n[n+]([O-])c2ccccc21	0.8	0.5	-2.2	-2.9	-6.5
O=C(CN1C(=O)c2cccc3cccc(c23)C1=O)NCCN1CCOCC1	-6.2	1.3	-8.7	-10.1	3.2
COc1ccc2nc(N=Nc3ccc(O)c4ccccc34)sc2c1	-8.5	-2.5	-5.9	-14.9	97.9*
Clc1cccc(OCCN2CCNCC2)c1	-8.6	1.3	-7.7	-7.6	100.2*
O=C(CSc1cccc[n+]1[O-])Nc1ccccc1Oc1ccccc1	-3.3	1.0	-6.0	-11.4	100.2*
O=C(N/N=C\CCc1ccccc1)c1ccco1	1.1	-1.2	3.7	-10.1	-3.4
CNC(=O)CN(C)S(=O)(=O)c1ccc(F)cc1	.	-1.7	-9.2	-10.9	4.5
O=C(Cn1ncc2c1-c1ccccc1OC2)N1CCc2ccccc21	9.9	0.0	-2.7	-6.0	6.0
